ChEMBL document CHEMBL1147099, “In vitro and in vivo antibacterial activities of heteroaryl isothiazolones against resistant gram-positive pathogens” (Antimicrob Agents Chemother, 2007)
Values after ≈ are worked out from the molar mass of the structure shown.

Assays:
[1] = tested on: Staphylococcus aureus; assay: Antibacterial activity against methicillin-susceptible Staphylococcus aureus after 24 hrs by broth microdilution method; assay type: functional
Summary of the method: (§1)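 Broth microdilution per CLSI in cation-adjusted Mueller-Hinton II broth, final inoculum approximately 5 × 10^5 CFU/ml. Plates were incubated aerobically at 35 to 37°C for 24 h. MIC was the lowest concentration giving no visible growth. Reserpine, where used, was at a final concentration of 20 μg/ml.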

[2] = tested on: Staphylococcus aureus; assay: Antibacterial activity against methicillin-resistant Staphylococcus aureus after 24 hrs by broth microdilution method; assay type: functional; summary of the method: as §1
[3] = tested on: Legionella pneumophila; assay: Antibacterial activity against Legionella pneumophila after 24 hrs by broth microdilution method; assay type: functional
[4] = tested on: Mycoplasmoides pneumoniae; assay: Antibacterial activity against Mycoplasma pneumoniae after 24 hrs by broth microdilution method; assay type: functional
[5] = tested on: Neisseria gonorrhoeae; assay: Antibacterial activity against Neisseria gonorrhoeae after 24 hrs by broth microdilution method; assay type: functional
Summary of the method: (§2)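 CLSI broth microdilution in cation-adjusted Mueller-Hinton II broth, final inoculum about 5 × 10^5 CFU/ml for most strains; streptococci supplemented with 2–5% lysed horse blood, H. influenzae in Haemophilus test medium. Aerobic incubation at 35–37°C for 24 h; MIC = lowest concentration with no visible growth.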

[6] = tested on: Enterococcus faecalis; assay: Antibacterial activity against Enterococcus faecalis; assay type: functional
Summary of the method: (§3)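 Aerobic isolates run by CLSI broth microdilution in cation-adjusted Mueller-Hinton II broth (streptococci plus 2–5% lysed horse blood), about 5 × 10^5 CFU/ml final; 24 h at 35–37°C aerobically; MIC read as lowest concentration without visible growth.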

[7] = tested on: Enterococcus faecium; assay: Antibacterial activity against Enterococcus faecium; assay type: functional; summary of the method: as §3
[8] = tested on: Streptococcus pyogenes; assay: Antibacterial activity against Streptococcus pyogenes; assay type: functional; summary of the method: as §3
[9] = tested on: Haemophilus influenzae; assay: Antibacterial activity against Haemophilus influenzae after 24 hrs by broth microdilution method; assay type: functional; summary of the method: as §2
[10] = tested on: Neisseria meningitidis; assay: Antibacterial activity against Neisseria meningitidis after 24 hrs by broth microdilution method; assay type: functional; summary of the method: as §2
[11] = tested on: Moraxella catarrhalis; assay: Antibacterial activity against Moraxella catarrhalis after 24 hrs by broth microdilution method; assay type: functional; summary of the method: as §2
[12] = tested on: Streptococcus pneumoniae; assay: Antibacterial activity against Streptococcus pneumoniae by agar dilution method; assay type: functional
[13] = tested on: Streptococcus viridans; assay: Antibacterial activity against Streptococcus viridans after 24 hrs by broth microdilution method; assay type: functional; summary of the method: as §2
[14] = tested on: Staphylococcus aureus; assay: Antibacterial activity against […] Staphylococcus aureus ATCC 29213 in presence of 20 ug/ml reserpine after 24 hrs by broth microdilution method; assay type: functional; details: ATCC 29213, 24 h; summary of the method: as §1
[15] = tested on: Staphylococcus aureus; assay: Antibacterial activity against ethidium bromide-resistant Staphylococcus aureus BSA678 after 24 hrs by broth microdilution method; assay type: functional; details: BSA678, 24 h; summary of the method: as §1
[16] = Cmax in mouse at 20 mg/kg, sc; assay type: ADME, organism-based; set-up: dose 20 mg/kg, route subcutaneous; details: in vivo
Summary of the method: (§4)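 Fasted mice given one subcutaneous dose (20 or 50 mg/kg); blood taken from groups of three at 0.08, 0.25, 0.5, 1, 2, 4, 8, 24 h. Plasma protein-precipitated with cold acetonitrile plus internal standard, LC-MS/MS (C8, positive ESI, SRM); calibration 5–15,000 ng/ml. Noncompartmental analysis of mean concentrations; AUC to last quantifiable point by linear trapezoidal rule.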

[17] = Cmax in mouse at 50 mg/kg, sc; assay type: ADME, organism-based; set-up: dose 50 mg/kg, route subcutaneous; details: in vivo; summary of the method: as §4
[18] = AUC (0-24 hrs) in mouse at 20 mg/kg, sc; assay type: ADME, organism-based; set-up: time < 24 hr, dose 20 mg/kg, route subcutaneous; details: plasma; summary of the method: as §4
[19] = AUC (0-24 hrs) in mouse at 50 mg/kg, sc; assay type: ADME, organism-based; set-up: time < 24 hr, dose 50 mg/kg, route subcutaneous; details: plasma; summary of the method: as §4
[20] = Tmax in mouse at 20 mg/kg, sc; assay type: ADME, organism-based; set-up: dose 20 mg/kg, route subcutaneous; details: in vivo; summary of the method: as §4
[21] = Tmax in mouse at 50 mg/kg, sc; assay type: ADME, organism-based; set-up: dose 50 mg/kg, route subcutaneous; details: in vivo; summary of the method: as §4
[22] = tested on: Staphylococcus aureus; assay: Antibacterial activity against ethidium bromide-resistant Staphylococcus aureus Mu50 after 24 hrs by broth microdilution method; assay type: functional; details: Mu50, 24 h; summary of the method: as §1
[23] = tested on: Staphylococcus aureus; assay: Antibacterial activity against […] Staphylococcus aureus ATCC 29213 after 24 hrs by broth microdilution method; assay type: functional; details: ATCC 29213, 24 h; summary of the method: as §1
[24] = tested on: Staphylococcus aureus; assay: Antibacterial activity against ethidium bromide-resistant Staphylococcus aureus Mu50 in presence of 20 ug/ml reserpine after 24 hrs by broth microdilution method; assay type: functional; details: Mu50, 24 h; summary of the method: as §1
[25] = tested on: Staphylococcus aureus; assay: Antibacterial activity against ethidium bromide-resistant Staphylococcus aureus BSA643 after 24 hrs by broth microdilution method; assay type: functional; details: BSA643, 24 h; summary of the method: as §1
[26] = tested on: Staphylococcus aureus; assay: microbe, parasite or virus in culture; details: Mu50
[27] = tested on: Cutibacterium acnes; assay: Antibacterial activity against Propionibacterium acnes; assay type: functional
Summary of the method: (§5)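 Anaerobes by CLSI agar dilution on brucella agar with hemin, vitamin K and 5% laked sheep blood; inoculum from 24-h enriched blood agar colonies resuspended in brucella broth to 0.5 McFarland. Plates incubated anaerobically at 35–37°C for 48 h.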

[28] = tested on: Clostridioides difficile; assay: Antibacterial activity against Clostridium difficile by agar dilution method; assay type: functional; summary of the method: as §5
[29] = tested on: Peptostreptococcus sp.; assay: Antibacterial activity against Peptostreptococcus sp. by agar dilution method; assay type: functional; summary of the method: as §5
[30] = tested on: Bacteroides fragilis; assay: Antibacterial activity against Bacteroides fragilis by agar dilution method; assay type: functional; summary of the method: as §5

Cc1onc(-c2ccccc2)c1C(=O)N[C@@H]1C(=O)N2[C@@H]1SC(C)(C)[C@@H]2C(=O)O [OXACILLIN]
MIC50 [1]: 0.5 µg/mL (≈ 1.25 µM) | MIC90 [1]: 0.5 µg/mL (≈ 1.25 µM) | MIC50 [2]: > 16 µg/mL | MIC90 [2]: > 16 µg/mL

C[C@H]1c2cccc(O)c2C(=O)C2=C(O)[C@]3(O)C(=O)C(C(N)=O)=C(O)[C@@H](N(C)C)[C@@H]3[C@@H](O)[C@@H]21.O [DOXYCYCLINE]
MIC [3]: 1 µg/mL | MIC [4]: 0.25 µg/mL

CN(C)[C@@H]1C(O)=C(C(N)=O)C(=O)[C@@]2(O)C(O)=C3C(=O)c4c(O)cccc4[C@@](C)(O)[C@H]3C[C@@H]12 [TETRACYCLINE]
MIC50 [5]: 0.25 µg/mL (≈ 0.563 µM) | MIC90 [5]: 1 µg/mL (≈ 2.25 µM)

CC[C@H]1OC(=O)[C@H](C)[C@@H](O[C@H]2C[C@@](C)(OC)[C@@H](O)[C@H](C)O2)[C@H](C)[C@@H](O[C@@H]2O[C@H](C)C[C@H](N(C)C)[C@H]2O)[C@](C)(O)C[C@@H](C)CN(C)[C@H](C)[C@@H](O)[C@]1(C)O [AZITHROMYCIN]
MIC50 [1]: 1 µg/mL (≈ 1.34 µM) | MIC90 [1]: > 8 µg/mL | MIC50 [6]: 4 µg/mL (≈ 5.34 µM) | MIC90 [6]: > 16 µg/mL | MIC50 [7]: > 16 µg/mL | MIC90 [7]: > 16 µg/mL | MIC50 [8]: 0.12 µg/mL (≈ 0.16 µM) | MIC90 [8]: > 8 µg/mL | MIC [3]: 0.12 µg/mL (≈ 0.16 µM) | MIC [4]: ≤ 0.004 µg/mL | MIC50 [9]: 0.5 µg/mL (≈ 0.668 µM) | MIC90 [9]: 2 µg/mL (≈ 2.67 µM) | MIC50 [10]: 0.5 µg/mL (≈ 0.668 µM) | MIC90 [10]: 1 µg/mL (≈ 1.34 µM) | MIC50 [5]: 0.06 µg/mL (≈ 0.0801 µM) | MIC90 [5]: 0.12 µg/mL (≈ 0.16 µM) | MIC50 [11]: 0.015 µg/mL (≈ 0.02 µM) | MIC90 [11]: 0.03 µg/mL (≈ 0.0401 µM) | MIC50 [2]: > 8 µg/mL | MIC50 [12]: 4 µg/mL (≈ 5.34 µM) | MIC90 [12]: > 8 µg/mL | MIC50 [13]: 1 µg/mL (≈ 1.34 µM) | MIC90 [13]: 4 µg/mL (≈ 5.34 µM)

C[C@@H](O)[C@H]1C(=O)N2C(C(=O)O)=C(S[C@@H]3CN[C@H](C(=O)N(C)C)C3)[C@H](C)[C@H]12 [MEROPENEM]
MIC50 [10]: 0.008 µg/mL (≈ 0.0209 µM) | MIC90 [10]: 0.015 µg/mL (≈ 0.0391 µM)

O=C(O)c1cn(C2CC2)c2cc(N3CCNCC3)c(F)cc2c1=O [CIPROFLOXACIN]
MIC [14]: 0.25 µg/mL | MIC [15]: > 64 µg/mL | Cmax [16]: 3360 ng/mL | Cmax [17]: 7720 ng/mL | AUC(0-t) at 24 h [18]: 5950 ng·h/mL | AUC(0-t) at 24 h [19]: 14400 ng·h/mL | Tmax [20]: 30 min | Tmax [21]: 30 min | MIC50 [5]: 0.004 µg/mL (≈ 0.0121 µM) | MIC90 [5]: 0.008 µg/mL (≈ 0.0241 µM) | MIC [22]: 32 µg/mL (≈ 96.6 µM) | MIC [23]: 0.25 µg/mL (≈ 0.754 µM) | MIC [24]: 32 µg/mL | MIC [25]: 128 µg/mL (≈ 386 µM) | MIC [26]: > 64 µg/mL

Cc1ncc([N+](=O)[O-])n1CCO [METRONIDAZOLE]
MIC50 [27]: > 64 µg/mL | MIC90 [27]: > 64 µg/mL | MIC50 [28]: 0.5 µg/mL (≈ 2.92 µM) | MIC90 [28]: 0.5 µg/mL (≈ 2.92 µM)

CN(C)c1ccc(O)c2c1C[C@H]1C[C@H]3[C@H](N(C)C)C(O)=C(C(N)=O)C(=O)[C@@]3(O)C(O)=C1C2=O [MINOCYCLINE]
MIC50 [10]: 0.12 µg/mL (≈ 0.262 µM) | MIC90 [10]: 0.12 µg/mL (≈ 0.262 µM)

CCC[C@@H]1C[C@@H](C(=O)N[C@@H]([C@H]2O[C@H](SC)[C@H](O)[C@@H](O)[C@H]2O)[C@H](C)Cl)N(C)C1 [CLINDAMYCIN]
MIC50 [29]: 0.25 µg/mL (≈ 0.588 µM) | MIC90 [29]: 1 µg/mL (≈ 2.35 µM) | MIC50 [27]: 0.06 µg/mL (≈ 0.141 µM) | MIC90 [27]: 0.06 µg/mL (≈ 0.141 µM) | MIC50 [30]: 1 µg/mL (≈ 2.35 µM) | MIC90 [30]: 4 µg/mL (≈ 9.41 µM) | MIC50 [28]: 2 µg/mL (≈ 4.71 µM) | MIC90 [28]: > 32 µg/mL
